Results taken from ChEMBL document CHEMBL1132804, “Inhibitors of src tyrosine kinase: the preparation and structure-activity relationship of 4-anilino-3-cyanoquinolines and 4-anilinoquinazolines” (Bioorg Med Chem Lett, 2000).
pIC50: −log10 of the molar value.

Biological target: T1, Proto-oncogene tyrosine-protein kinase Src (Homo sapiens, UniProt P12931)
Assay: In vitro inhibition of c-src tyrosine kinase.
Summary of the method: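 ELISA tyrosine kinase kit format. ATP was then added to start the reaction, which ran 1 h at 30 °C and was stopped with EDTA. Duplicate testing; IC50 is the average of two determinations.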

T1 sequence (P12931 2-536 limits assumed): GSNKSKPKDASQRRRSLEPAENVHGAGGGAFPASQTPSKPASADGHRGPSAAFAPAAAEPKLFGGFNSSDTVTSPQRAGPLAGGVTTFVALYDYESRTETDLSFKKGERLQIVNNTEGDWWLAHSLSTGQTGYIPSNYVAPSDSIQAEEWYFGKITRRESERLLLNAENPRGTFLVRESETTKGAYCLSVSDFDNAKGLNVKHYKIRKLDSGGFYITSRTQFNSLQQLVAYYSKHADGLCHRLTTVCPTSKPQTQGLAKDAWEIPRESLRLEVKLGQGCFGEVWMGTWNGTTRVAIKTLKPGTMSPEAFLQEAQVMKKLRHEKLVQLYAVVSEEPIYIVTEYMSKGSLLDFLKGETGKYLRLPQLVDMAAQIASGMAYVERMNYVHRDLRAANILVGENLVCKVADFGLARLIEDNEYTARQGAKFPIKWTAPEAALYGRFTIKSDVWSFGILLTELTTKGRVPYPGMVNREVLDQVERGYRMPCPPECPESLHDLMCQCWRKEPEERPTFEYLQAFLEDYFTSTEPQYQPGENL

SMILES	pIC50
COc1cc2ncnc(Nc3cc(OC)c(OC)c(OC)c3)c2cc1OC	6.55
COc1cc2nccc(Nc3cc(OC)c(OC)c(OC)c3)c2cc1OC	6.70
CCCCCCCCCCCCOc1c(OC)cc(Nc2c(C#N)cnc3cc(OC)c(OC)cc23)cc1OC	6.74
CCOc1c(OC)cc(Nc2c(C#N)cnc3cc(OC)c(OC)cc23)cc1OC	7.20
CCCCCCCCCCCCOc1c(OC)cc(Nc2ncnc3cc(OC)c(OC)cc23)cc1OC	5.28
COc1cc2ncc(C#N)c(Nc3cc(OC)c(OC)c(OC)c3)c2cc1OC	7.46
COc1cc2ncc(C#N)c(Oc3cc(OC)c(OC)c(OC)c3)c2cc1OC	6.54
CCCCOc1c(OC)cc(Nc2ncnc3cc(OC)c(OC)cc23)cc1OC	6.31
COc1cc2ncc(C#N)c(Nc3cc(OC)c(OC)c(OC)c3C)c2cc1OC	6.33
CCOc1c(OC)cc(Nc2ncnc3cc(OC)c(OC)cc23)cc1OC	6.47
COc1cc(Nc2c(C#N)cnc3cc(OC)c(OC)cc23)cc(OC)c1	6.01

More lines, now with the values ahead:

pIC50	SMILES
< 5.00	COc1cc2ncc(CO)c(Nc3cc(OC)c(OC)c(OC)c3)c2cc1OC
6.96	COc1cc2ncc(C#N)c(Nc3cc(OC)c(OC(C)C)c(OC)c3)c2cc1OC
8.28	COc1cc2c(Nc3cc(OC)c(OC)c(OC)c3)c(C#N)cnc2cc1OCCCN1CCCCC1
5.57	COc1cc2ncnc(Nc3cc(OC)c(OC(C)(C)C)c(OC)c3)c2cc1OC
6.08	COc1cc2ncnc(Nc3cc(OC)c(OC(C)C)c(OC)c3)c2cc1OC
< 5.00	CCOC(=O)c1cnc2cc(OC)c(OC)cc2c1Nc1cc(OC)c(OC)c(OC)c1
6.02	COc1ccc(Nc2c(C#N)cnc3cc(OC)c(OC)cc23)cc1OC
6.77	COc1cc2ncc(C#N)c(Nc3cc(OC)c(OC)c(OC)c3Br)c2cc1OC
8.26	COc1cc2c(Nc3cc(OC)c(OC)c(OC)c3)c(C#N)cnc2cc1OCCCN1CCC(O)CC1

Biological target: T1, Proto-oncogene tyrosine-protein kinase Src
Assay: Inhibition of Src kinase at 1000 nM ATP
Summary of the method: (§1)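 ATP-dependence study in the same ELISA format. Human c-Src protein (3 units/reaction) and cdc2 substrate peptide were in Tris-HCl pH 7.5 buffer with MgCl₂, EGTA and Na₃VO₄. Compound preincubation was 10 min at 30 °C. The reaction was started with ATP at four final levels (100, 500, 1000, 5000), run 1 h at 30 °C and stopped with EDTA. IC50 was determined at each ATP level.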

pIC50	SMILES
6.72	COc1cc2ncc(C#N)c(Nc3cc(OC)c(OC)c(OC)c3)c2cc1OC

Biological target: T1, Proto-oncogene tyrosine-protein kinase Src
Assay: Inhibition of Src kinase at 100 nM ATP
Summary of the method: as §1

pIC50	SMILES
7.47	COc1cc2ncc(C#N)c(Nc3cc(OC)c(OC)c(OC)c3)c2cc1OC

Biological target: T1, Proto-oncogene tyrosine-protein kinase Src
Assay: Inhibition of Src kinase at 5000 nM ATP
Summary of the method: as §1

pIC50	SMILES
6.19	COc1cc2ncc(C#N)c(Nc3cc(OC)c(OC)c(OC)c3)c2cc1OC

Biological target: T1, Proto-oncogene tyrosine-protein kinase Src
Assay: Inhibition of Src kinase at 500 nM ATP
Summary of the method: as §1

pIC50	SMILES
6.97	COc1cc2ncc(C#N)c(Nc3cc(OC)c(OC)c(OC)c3)c2cc1OC
